Many of the other results were omitted from the sample, so hits are more common in it than they were.
bCat KO growth – beta-catenin-lacking colon tumor cell growth suppression; HCT116 beta-catenin knockout viability, CellTiter-Glo, 60 h; active compounds read low; viability, % at 10 µM; hit rate 1.5% among 140,000; AID 818;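 active = viability at or under a set limit, the compound median less 4 SD, cut at about 6% in these data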
HUVEC inhibit – human endothelial cell proliferation inhibition | HUVEC proliferation, CellTiter-Glo luminescence, 72 h; active compounds read low | viability, % at 10 µM (by protocol) | hit rate 1.1% among 86,000 | AID 648;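 active = viability at or below 30%; inactive = viability above 30%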
Fibroblast inh – blocks proliferation of human lung fibroblasts. LL 47 human lung fibroblast viability, ATP luminescence; active compounds read low. hit rate 1.1% among 85,000. viability, % at 10 µM;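 active = viability at or below 50% in the single dose screen; inactive = viability above 50%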;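 note: compound exposure lasted 72 h before the ATP readout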
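Material: human lung fibroblast line LL 47, low passage; Evaluation: viability percentage against median untreated-cell control; Buffer or medium: 15% FBS in IMEM; Incubation: 72 h compound exposure at 37 °C after overnight plating; Dosing: 0.1% DMSO in all compound wells; Measured by: CellTiter-Glo luminescence.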
H69AR inhibit – growth inhibitors of human H69AR lung tumor cells | H69AR lung tumor viability, ATP luminescence, 72 h; active compounds read low | viability, % at 10 µM | hit rate 6% among 85,000;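 active = viability at or below 40%; inactive = viability above 40%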;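 note: multidrug resistant small cell line overexpressing MRP-1 efflux transporter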
PTEN del growth – growth suppressors of cells with PTEN tumor suppressor deletion | HCT116 PTEN-null viability, CellTiter-Glo, 60 h; active compounds read low | viability, % at 10 µM | hit rate 1.2% among 140,000 | AID 827;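 active = viability at or below a set limit, 4 SD under the median of all tested compounds, cut at about 3.7% in these data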;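 note: PTEN knockout HCT116 line with beta catenin targeted HCT116 as companion control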
Large screens that a line does not name were inactive.

Cc1ccc(Cl)cc1NC(=O)COC(=O)C12CC3CC(CC(C3)C1)C2	none
O=C(NC(=S)Nc1nc2c(ccc3ccccc32)s1)c1cccs1	none (no result: HUVEC inhibit, Fibroblast inh, H69AR inhibit)
Cc1ccc(NC(=S)NNC(=O)CSc2nc3ccccc3c(=O)n2-c2ccc(C)cc2)cc1	none (no result: HUVEC inhibit, Fibroblast inh, H69AR inhibit)
CCOC(=O)c1cnc(-n2nc(C)cc2C)nc1NCCO	none
CC/C(O)=C(/C#N)c1nnc2n1CCCCC2	none
COc1ccccc1CN(Cc1cc2cc(C)ccc2[nH]c1=O)Cc1nnnn1Cc1ccco1	H69AR inhibit 38
CCOC(=O)C1CCCN(CC(=O)Nc2c(C(=O)OC)[nH]c3ccc(Br)cc23)C1 (stereo not drawn)	none
O=C(Cc1cn(Cc2cccc(Cl)c2)c2ccccc12)N1CCCCCC1	none (no result: HUVEC inhibit, Fibroblast inh, H69AR inhibit)
CC(OC(=O)c1snc(C(=O)NC2CCCCC2)c1N)C(=O)NC1CCCCC1 (stereo not drawn)	H69AR inhibit 23
CCOC(=O)c1oc2ccccc2c1NC(=O)c1ccc2c(c1)OCO2	none
O=S1(=O)c2ccccc2N=NN1Cc1cc(Cl)cc(Cl)c1	Fibroblast inh 47, H69AR inhibit 1.2
COc1ccc(Nc2ncc(C(=O)N3CCN(Cc4ccccc4)CC3)c3ccccc23)cc1	bCat KO growth 3.9, PTEN del growth 3.4
Cc1sc2nc3c4ccccc4c(NCc4ccco4)nn3c(=O)c2c1C	H69AR inhibit 34
CC(C)n1cc(NC(=O)c2cc(-c3ccccc3)on2)cn1	H69AR inhibit 21
Cc1ccc(-c2nn(C)c(=O)c3ccccc23)cc1CNC(=O)CN1CCOCC1	none
O=c1c2cccnc2[nH]c(=S)n1CCC1=CCCCC1	H69AR inhibit 38
CN(C)c1ccc(C(=O)c2ccc(N(C)C)c3ccccc23)cc1	Fibroblast inh 44, H69AR inhibit 36
Cc1nc(COC(=O)c2ccc(S(=O)(=O)N3CCCC3)cc2)cs1	none
Cc1ccc(C(=O)N/C(=C\c2ccc(Cl)cc2)C(=O)NCC2CCCO2)cc1 (stereo not drawn)	none (no result: HUVEC inhibit, Fibroblast inh, H69AR inhibit)
Cc1sc2ncnc(Sc3nnc4sc5ccccc5n34)c2c1C	H69AR inhibit 35
Cc1cccc2cc(CN(Cc3ccccc3)C(=O)N3CCOCC3)c3nnnn3c12	none (no result: bCat KO growth, PTEN del growth)
CCCCCSc1nc(N2CCOCC2)c2c(c1C#N)CC(C)(C)OC2	H69AR inhibit 33
O=C(CSc1nc(-c2cccs2)cc(C(F)(F)F)n1)Nc1cc(OCC(F)(F)C(F)F)cc([N+](=O)[O-])c1	none (no result: HUVEC inhibit, Fibroblast inh, H69AR inhibit)
CCOC(=O)c1cnc2c(C)c(Cl)ccc2c1Nc1ccc(S(=O)(=O)Nc2ncccn2)cc1	none (no result: HUVEC inhibit, Fibroblast inh, H69AR inhibit)
Cn1nc(C(=O)Nc2c(-c3ccccc3)nc3sccn23)c2ccccc2c1=O	Fibroblast inh 40, H69AR inhibit 26
CCOC(=O)c1ccccc1NC(=O)c1cccs1	none
O=C(NNC(=S)NC(=O)c1ccccc1[N+](=O)[O-])c1ccccc1	H69AR inhibit 25
Cn1cc(C(=O)c2ccc(Cl)cc2Cl)cc1C(=O)O	none (no result: HUVEC inhibit, Fibroblast inh, H69AR inhibit)
N#CC1=C(N)n2c(s/c(=C\c3ccco3)c2=O)=C(C#N)C1c1ccco1 (stereo not drawn)	H69AR inhibit 38
Cc1cc(C(=O)COC(=O)c2n[nH]c3ccccc23)c(C)n1C	none
O=c1c(F)cn(C2CCCO2)c(=O)n1Cc1c(Cl)cccc1Cl (stereo not drawn)	H69AR inhibit 28
Cc1c(C(=O)OCC(C)C)[nH]c2c1C(=O)CC(c1cccs1)C2 (stereo not drawn)	H69AR inhibit 20.9
CCN1CCN(c2ncc(C(=O)N3CCN(c4ccccc4OC)CC3)c3ccccc23)CC1	none (no result: bCat KO growth, PTEN del growth)
CCn1cc(C(=O)NCc2ccco2)c(=O)c2cc(S(=O)(=O)N3CCC(C)CC3)ccc21	none
O=C(Cc1cc(=O)[nH]c(=O)[nH]1)N1CCC(Cc2ccccc2)CC1	none
NC(N)=N/N=C/c1ccc(OCc2ccc(Cl)cc2)cc1	bCat KO growth 1.5, PTEN del growth 1.5 (no result: HUVEC inhibit, Fibroblast inh, H69AR inhibit)
Cc1cc(C)n(-c2nnc(C)n2/N=C/c2ccccc2OCc2ccccc2Cl)n1	H69AR inhibit 16
Cc1ccc(Cl)cc1NC(=O)N[C@@H](C)C(=O)O	none (no result: HUVEC inhibit, Fibroblast inh, H69AR inhibit)
CCN1CCN(c2cc(C(C)(C)C)nc3c(-c4ccccc4)c(C)nn23)CC1	HUVEC inhibit 3.2, Fibroblast inh 9.8, H69AR inhibit 38
CCC(=O)c1c[nH]c(C(=O)NCCCn2ccnc2)c1	none (no result: HUVEC inhibit, Fibroblast inh, H69AR inhibit)
COc1ccccc1C1(CC(=O)Nc2nccs2)CCOC(C(C)C)C1 (stereo not drawn)	none (no result: HUVEC inhibit, Fibroblast inh, H69AR inhibit)
O=C(CSc1nnc(CNC(=O)C23CC4CC(CC(C4)C2)C3)n1-c1ccccc1)Nc1ccccc1	none (no result: HUVEC inhibit, Fibroblast inh, H69AR inhibit)
COc1ccc(C)cc1-n1nnnc1SCc1cc(=O)n2cc(C)ccc2n1	none
Nc1nnnn1/N=C/c1cccc(Oc2ccccc2)c1	none
O=C(COC(=O)c1cc(-c2ccc(Cl)s2)nc2ccccc12)NCc1ccco1	H69AR inhibit 27
COc1ccccc1N1CCN(c2ccc(-c3ccccc3)nn2)CC1	Fibroblast inh 50, H69AR inhibit 19
CCc1c(O)cc(=O)n(-c2ccccc2)c1-c1ccccc1	none (no result: HUVEC inhibit, Fibroblast inh, H69AR inhibit)
CCN1CCN(c2ncc(C(=O)Nc3c(F)cc(F)cc3Br)c3ccccc23)CC1	H69AR inhibit 21
CN1CCN(C(=O)c2cc3nc(-c4ccccc4)cc(-c4ccccc4)n3n2)CC1	none
COc1ccc(-c2oc3ncnc(NCCN4CCOCC4)c3c2-c2ccc(OC)cc2)cc1	H69AR inhibit 18
O=C(/C=C/c1ccccc1)NC(NC(=S)Nc1cccc(Cl)c1)C(Cl)(Cl)Cl (stereo not drawn)	PTEN del growth 2.9 (no result: HUVEC inhibit, Fibroblast inh, H69AR inhibit)
COc1ccccc1NC(=S)NNC(=O)c1ccccc1Br	none (no result: HUVEC inhibit, Fibroblast inh, H69AR inhibit)
CCCCCCOC(=O)C(C#N)c1nc2ccccc2nc1N1CCN(C)CC1 (stereo not drawn)	HUVEC inhibit 5.8, H69AR inhibit 3.6
COc1cc(/C=C/C(=O)CC(=O)/C=C/c2ccc(O)c(OC)c2)ccc1O	HUVEC inhibit 22, Fibroblast inh 21, H69AR inhibit 4.3
O=C(N=Nc1c(O)[nH]c2ccc(Br)cc12)c1cc(-c2cccc3ccccc23)n[nH]1	none (no result: HUVEC inhibit, Fibroblast inh, H69AR inhibit)
Cc1cc(NC(=O)Nc2cccc(C(F)(F)F)c2)no1	none
N#C/C(=C/c1ccc(N2CCCCC2)o1)c1cccc(F)c1	none
Cc1nn(Cc2c(F)c(F)c(F)c(F)c2F)c(C)c1NC(=O)c1ccc(COc2ccc(Cl)cc2Cl)o1	bCat KO growth 4.7 (no result: HUVEC inhibit, Fibroblast inh, H69AR inhibit)
C#CC[N+](C)(C)CCCCCCCCCCCC	bCat KO growth 1.4, PTEN del growth 1.7 (no result: HUVEC inhibit, Fibroblast inh, H69AR inhibit)
CCOc1cc2[nH]c(=O)n(CCc3ccc(OC)c(OC)c3)c(=O)c2cc1OCC	H69AR inhibit 36
CCCCC(=O)NS(=O)(=O)c1ccc(NS(C)(=O)=O)cc1	none (no result: HUVEC inhibit, Fibroblast inh, H69AR inhibit)
OC1CCCN(Cc2ccc3ccc4cccc5ccc2c3c45)C1 (stereo not drawn)	bCat KO growth 1.3, HUVEC inhibit 2.4, Fibroblast inh 49, PTEN del growth 2.2
CCOC(=O)CN1C(=O)C(Sc2n[nH]c(-c3ccc(O)cc3)n2)CCc2ccccc21 (stereo not drawn)	none (no result: HUVEC inhibit, Fibroblast inh, H69AR inhibit)
